Results published in ChEMBL document CHEMBL1649157, “Intracellular activity of antibiotics against Staphylococcus aureus in a mouse peritonitis model” (Antimicrob Agents Chemother, 2009).
Converted amounts (≈) assume the structure as drawn. The source made the active and inactive calls. The calls are words filed in the database; no cut-off is given here.

Key:
Staphylococcus aureus [1] = assay: Bacteriostatic activity against Staphylococcus aureus E19977 assessed as log reduction in cfu at 0.5 mg/liter upto 8 hrs by time-kill study; format: functional, organism-based
Staphylococcus aureus [2] = assay: Bactericidal activity against Staphylococcus aureus E19977 assessed as log reduction in cfu at 9 mg/liter after 24 hrs by time-kill study; format: functional, organism-based
Summary of the method: (§1)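 In vitro kinetic model simulating antibiotic elimination without inoculum change. Exponential-phase E19977 was added at a final 10^6.3 CFU/ml. Starting drug concentration matched the human free peak, with the human half-life simulated. Samples were plated on 5% blood agar at 0, 2, 4, 6, 8, 12 and 24 h, with growth controls in each run. Results are shown as mean and range, n = 2.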

Staphylococcus aureus [3] = assay: Bactericidal activity against Staphylococcus aureus E19977 assessed as log reduction in cfu at 2 mg/liter after 24 hrs by time-kill study; format: functional, organism-based; summary of the method: as §1
Staphylococcus aureus [4] = assay: Bactericidal activity against Staphylococcus aureus E19977 assessed as log reduction in cfu at 1.5 mg/liter after 24 hrs by time-kill study; format: functional, organism-based; summary of the method: as §1
Staphylococcus aureus [5] = assay: Bactericidal activity against Staphylococcus aureus E19977 assessed as log reduction in cfu at 20 mg/liter after 24 hrs by time-kill study; format: functional, organism-based; summary of the method: as §1
Staphylococcus aureus [6] = assay: Bactericidal activity against Staphylococcus aureus E19977 assessed as log reduction in cfu at 0.5 mg/liter after 24 hrs by time-kill study; format: functional, organism-based; summary of the method: as §1
Staphylococcus aureus [7] = assay: Antibacterial activity against Staphylococcus aureus E19977 infected in NMRI mouse assessed as log reduction in bacterial cfu in peritoneum at 1 mg/kg, sc administered 2 hrs after infection measured after 4 hrs; format: functional, organism-based; parameters: dose 1 mg/kg
Summary of the method: (§2)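 Female NMRI mice (25–30 g) were infected i.p. with 0.5 ml of 10^7.7 CFU/ml in 5% mucin. […] Pooled washes were split into total, extracellular and intracellular fractions by 300 × g spin, lysostaphin, HBSS washes and water lysis. Counts were compared with untreated mice.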

Staphylococcus aureus [8] = assay: Antibacterial activity against Staphylococcus aureus E19977 infected in NMRI mouse assessed as log reduction in intracellular bacterial cfu in peritoneum at 1 mg/kg, sc administered 2 hrs after infection measured after 4 hrs; format: functional, organism-based; parameters: dose 1 mg/kg; summary of the method: as §2
Staphylococcus aureus [9] = assay: Antibacterial activity against Staphylococcus aureus E19977 infected in NMRI mouse assessed as log reduction in extracellular bacterial cfu in peritoneum at 1 mg/kg, sc administered 2 hrs after infection measured after 4 hrs; format: functional, organism-based; parameters: dose 1 mg/kg; summary of the method: as §2
Staphylococcus aureus [10] = assay: Antibacterial activity against Staphylococcus aureus E19977 by Etest; format: functional
[11] = Cmax in human at 1000 mg, po; format: ADME, organism-based; parameters: dose 1000 mg, route oral; details: in vivo
Serum [12] = assay: Protein binding in human serum at 1000 mg, po; format: ADME, organism-based; details: in vivo
[13] = Half life in human at 1000 mg, po; format: ADME, organism-based; details: in vivo
Staphylococcus aureus [14] = assay: Bactericidal activity against Staphylococcus aureus E19977 assessed as log reduction in cfu at 2 mg/liter after 12 hrs by time-kill study; format: functional
Summary of the method: (§3)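 Clinical bacteremia isolate (penicillin-resistant, methicillin-susceptible). Exponential-phase bacteria were placed in an in vitro kinetic model that simulates drug elimination without changing the inoculum. The starting drug level matched the human free peak serum concentration after a single dose, with simulated human elimination half-life. Samples were taken at 0, 2, 4, 6, 8, 12 and 24 h, with growth controls in each run.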

Staphylococcus aureus [15] = assay: Bactericidal activity against Staphylococcus aureus E19977 assessed as log reduction in cfu at 2 mg/liter upto 24 hrs by time-kill study; format: functional; summary of the method: as §3
Staphylococcus aureus [16] = assay: Bactericidal activity against Staphylococcus aureus E19977 assessed as log reduction in cfu at 1.5 mg/liter upto 24 hrs by time-kill study; format: functional; summary of the method: as §3
Staphylococcus aureus [17] = assay: Bactericidal activity against Staphylococcus aureus E19977 assessed as log reduction in cfu at 20 mg/liter upto 24 hrs by time-kill study; format: functional
Summary of the method: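 In vitro kinetic model: exponential-phase bacteria at a final 10^6.3 CFU/ml were exposed to a starting concentration set to the human free peak level. Elimination followed the simulated human half-life. Samples were taken at 0, 2, 4, 6, 8, 12 and 24 h and counted on 5% blood agar (detection limit 25 CFU/ml). Growth controls were included; n = 2.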

Staphylococcus aureus [18] = assay: Antibacterial activity against Staphylococcus aureus E19977 infected in NMRI mouse assessed as log reduction in bacterial cfu in peritoneum at 200 mg/kg, sc administered 2 hrs after infection measured after 4 hrs; format: functional, organism-based; parameters: dose 200 mg/kg
Summary of the method: (§4)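 Dose–response in i.p.-infected NMRI mice (mucin adjuvant). Single doses of 200, 60, 30, 20 or 10 mg/kg were given 2 h after inoculation, with 4–16 mice per group. Peritoneal wash was sampled 4 h later and split by lysostaphin/centrifugation into total, extra- and intracellular counts, then expressed as Δlog10 CFU/ml against log dose. Vehicle controls were plotted as 0.3 mg/kg. Hill fit (variable slope); static dose interpolated.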

Staphylococcus aureus [19] = assay: Antibacterial activity against Staphylococcus aureus E19977 infected in NMRI mouse assessed as log reduction in intracellular bacterial cfu in peritoneum at 200 mg/kg, sc administered 2 hrs after infection measured after 4 hrs; format: functional, organism-based; parameters: dose 200 mg/kg; summary of the method: as §4
Staphylococcus aureus [20] = assay: Antibacterial activity against Staphylococcus aureus E19977 infected in NMRI mouse assessed as log reduction in extracellular bacterial cfu in peritoneum at 200 mg/kg, sc administered 2 hrs after infection measured after 4 hrs; format: functional, organism-based; parameters: dose 200 mg/kg; summary of the method: as §4
[21] = Cmax in human at 1000 mg, im; format: ADME, organism-based; parameters: dose 1000 mg, route […]; details: in vivo
Serum [22] = assay: Protein binding in human serum at 1000 mg, im; format: ADME, cell-free
[23] = Half life in human at 1000 mg, im; format: ADME, organism-based; details: in vivo

In the case of `CC[C@H]1OC(=O)[C@H](C)[C@@H](O[C@H]2C[C@@](C)(OC)[C@@H](O)[C@H](C)O2)[C@H](C)[C@@H](O[C@@H]2O[C@H](C)C[C@H](N(C)C)[C@H]2O)[C@](C)(O)C[C@@H](C)CN(C)[C@H](C)[C@@H](O)[C@]1(C)O` [AZITHROMYCIN], the Activity (Staphylococcus aureus [1]) is reported as “Active”, the Activity (Staphylococcus aureus [2]) is reported as “inactive” and the Activity (Staphylococcus aureus [3]) is reported as “inactive”. For the same molecule, the Activity (Staphylococcus aureus [4]) was “inactive”, the Activity (Staphylococcus aureus [5]) was “inactive” and the Activity (Staphylococcus aureus [6]) was “inactive”. The Activity (Staphylococcus aureus [7]) was “inactive”, the Activity (Staphylococcus aureus [8]) was “inactive” and the Activity (Staphylococcus aureus [9]) was “inactive”. The MIC (Staphylococcus aureus [10]) was 0.5 mg/L (≈ 0.668 µM), the Cmax [11] was 1 µg/mL and the Activity (Serum [12]) was 50%. For the same molecule, the half-life [13] was 10 h.
Work on `CO/N=C(\C(=O)N[C@@H]1C(=O)N2C(C(=O)O)=C(COC(N)=O)CS[C@H]12)c1ccco1` [CEFUROXIME] yielded an FC (Staphylococcus aureus [14]) of 2, an FC (Staphylococcus aureus [15]) of 2 and an FC (Staphylococcus aureus [16]) of 2. For the same molecule, the FC (Staphylococcus aureus [17]) was greater than 2, the Activity (Staphylococcus aureus [2]) was “inactive” and the Activity (Staphylococcus aureus [3]) was “inactive”. The Activity (Staphylococcus aureus [4]) was “inactive”, the Activity (Staphylococcus aureus [5]) was “inactive” and the Activity (Staphylococcus aureus [6]) was “inactive”. For the same molecule, the Activity (Staphylococcus aureus [18]) was “Active”, the Activity (Staphylococcus aureus [19]) was “inactive” and the Activity (Staphylococcus aureus [20]) was “Active”. It also gave an MIC (Staphylococcus aureus [10]) of 2 mg/L (≈ 4.71 µM), a Cmax [21] of 26 µg/mL and an Activity (Serum [22]) of 30%. It also gave a half-life [23] of 1.5 h.
